Assay results as given in ChEMBL document CHEMBL3352738, “A new phenylpropanoid and an alkylglycoside from Piper retrofractum leaves with their antioxidant and α-glucosidase inhibitory activity” (Bioorg Med Chem Lett, 2014).

Legend:
[1] = Antioxidant activity assessed as trolox equivalent of AAPH radical scavenging activity at 1 uM after 2 mins by ORAC-RCoo assay; format: physicochemical
Summary of the method: (§1)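 Peroxyl radical scavenging was measured by the oxygen radical absorbance capacity (ORAC) assay, with Trolox as the positive control. Values are reported as Trolox equivalents (TE).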

[2] = Antioxidant activity assessed as trolox equivalent of AAPH radical scavenging activity at 10 uM after 2 mins by ORAC-RCoo assay; format: physicochemical; summary of the method: as §1
[3] = Antioxidant activity assessed as […] reduction power at 1 uM after 1 hr by cupric ion reducing antioxidant capacity assay; format: physicochemical
[4] = Antioxidant activity assessed as […] reduction power at 10 uM after 1 hr by cupric ion reducing antioxidant capacity assay; format: physicochemical
[5] = Metal chelating activity of the compound assessed as Cu2+ chelating activity at 10 uM by fluorescence assay relative to control; format: physicochemical
[6] = Inhibition of alpha-glucosidase (unknown origin) using 3 mM p-NPG solution at 50 uM relative to control; conditions: Rattus norvegicus

Compound | Activity [1] [µM] | Activity [2] [µM] | Activity [3] [µM] | Activity [4] [µM] | Activity [5] [%] | inhibition [6] [%]
CC(C)O[C@@H]1O[C@H](CO[C@@H]2OC[C@@H](O)[C@H](O)[C@H]2O)[C@@H](O)[C@H](O)[C@H]1O | 0.31 | 2.13 | 0.27 | 0.63 | 21.67 | 7.49
CC(C)O[C@@H]1O[C@H](CO)[C@@H](O)[C@H](O)[C@H]1O | 0.22 | 1.79 | 0.29 | 0.54 | 20.97 | 7.31
C=CCc1ccc(O[C@@H]2O[C@H](CO)[C@@H](O)[C@H](O)[C@H]2O)c(O[C@@H]2O[C@H](CO)[C@@H](O)[C@H](O)[C@H]2O)c1 | 0.17 | 1.71 | 0.32 | 0.65 | 21.8 | 7.02
COc1cc(C[C@@H](O)CO)ccc1O[C@@H]1O[C@H](CO)[C@@H](O)[C@H](O)[C@H]1O | 0.55 | 2.88 | 0.29 | 0.96 | 24.21 | 11.7
OC[C@H]1O[C@@H](OCc2ccccc2)[C@H](O)[C@@H](O)[C@@H]1O | 0.18 | 1.83 | 0.41 | 0.69 | 22.39 | 12
CCCCC[C@H](C)O[C@@H]1O[C@H](CO[C@@H]2OC[C@](O)(CO)[C@H]2O)[C@@H](O)[C@H](O)[C@H]1O | 1.04 | 3.07 | 0.34 | 1.13 | 19.63 | 8.62
COc1cc(O[C@@H]2O[C@H](CO)[C@@H](O)[C@H](O)[C@H]2O)ccc1O [TACHIOSIDE] | 0.21 | 1.65 | 0.21 | 0.63 | 21.42 | 4.6
OC[C@@]1(O)CO[C@@H](OC[C@H]2O[C@@H](OCc3ccccc3)[C@H](O)[C@@H](O)[C@@H]2O)[C@@H]1O | 0.15 | 1.61 | 0.46 | 0.84 | 19.3 | 7.93
CCCCO[C@@H]1O[C@H](CO)[C@@H](O)[C@H](O)[C@H]1O | 0.62 | 3.64 | 0.18 | 1.68 | 18.04 | 
COc1cc(C[C@@H](O)CO)ccc1O | 3.59 | 28.2 | 9.01 | 43.82 | 25 | 
C=CCc1ccc(O)c(O)c1 [HYDROXYCHAVICOL] | 2.55 | 16.26 | 1.55 | 22.77 | 20.48 | 9.08
CCCCC[C@H](C)O[C@@H]1O[C@H](CO[C@@H]2OC[C@@H](O)[C@H](O)[C@H]2O)[C@@H](O)[C@H](O)[C@H]1O | 0.48 | 2.26 | 0.17 | 0.59 | 20.58 | 8.54
CC1=CC(=O)CC(C)(C)[C@@]1(O)CC[C@@H](C)O[C@@H]1O[C@H](CO)[C@@H](O)[C@H](O)[C@H]1O | 0.12 | 0.92 | 0.21 | 0.34 | 20.5 | 6.9
